In brackets after ≈: the same amount, converted by molar mass.
How the values were obtained:
[1] = Cytotoxicity against human KBVIN cells by MTT assay; format: functional, cell-based
In short: (§1)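 MTT colorimetric assay of cell viability. IC50 is expressed in μg/mL as the mean of 3 determinations.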

A549 = test: Cytotoxicity against human A549 cells by MTT assay; format: functional, cell-based; in short: as §1
DU-145 = test: Cytotoxicity against human DU145 cells by MTT assay; format: functional, cell-based; in short: as §1
[2] = Antiinflammatory activity in human neutrophils assessed as inhibition of fMLP/CB-induced superoxide anion generation after 15 mins by cytochrome c reduction assay; format: functional, cell-based; conditions: Neutrophil, 0.25 h
In short: (§2)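 Human neutrophils stimulated with fMLP/CB; superoxide anion generation and elastase release were measured. IC50 is the concentration giving 50% inhibition. Where 50% inhibition was not reached at any tested dose, % inhibition at 10 μg/mL is reported. Mean ± S.E.M., n = 3-5.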

[3] = Antiinflammatory activity in human neutrophils assessed as inhibition of fMLP/CB-induced elastase release using MeO-Suc-Ala-Ala-Pro-Val-MC as substrate at 10 ug/mL by spectrophotometry; format: functional; conditions: Neutrophil; in short: as §2
Neutrophil = test: Ratio of PMSF IC50 to compound IC50 for antiinflammatory activity in human neutrophils assessed as inhibition of fMLP/CB-induced elastase release; format: functional
KB = test: Cytotoxicity against human KB cells by MTT assay; format: functional, cell-based; in short: as §1
[4] = Antiinflammatory activity in human neutrophils pretreated with cytochalasin B assessed as inhibition of fMLP/CB-induced superoxide anion generation after 15 mins by cytochrome c reduction assay; format: functional, cell-based; conditions: Neutrophil; in short: as §2
[5] = Antiinflammatory activity in human neutrophils assessed as inhibition of fMLP/CB-induced elastase release using MeO-Suc-Ala-Ala-Pro-Val-MC as substrate by spectrophotometry; format: functional, cell-based; conditions: Neutrophil; in short: as §2
[6] = Antiinflammatory activity in human neutrophils assessed as inhibition of fMLP/CB-induced superoxide anion generation at 10 ug/mL after 15 mins by cytochrome c reduction assay; format: functional; conditions: Neutrophil, 0.25 h; in short: as §2
[7] = Antiinflammatory activity in human neutrophils assessed as inhibition of induced superoxide anion generation at 10 ug/mL after 15 mins by cytochrome c reduction assay in the absence of fMLP/CB; format: functional; conditions: Neutrophil, 0.25 h
[8] = Antiinflammatory activity in human neutrophils assessed as inhibition of elastase release using MeO-Suc-Ala-Ala-Pro-Val-MC as substrate at 10 ug/mL by spectrophotometry in the absence of fMLP/CB; format: functional; conditions: Neutrophil

SMILES	IC50 [1] [µg/mL]	IC50 (A549) [µg/mL]	IC50 (DU-145) [µg/mL]	IC50 [2] [µg/mL]	inhibition at 10 µg/mL [3] [%]	Ratio IC50 (Neutrophil)	IC50 (KB) [µg/mL]	IC50 [4] [µg/mL]	IC50 [5] [µg/mL]	inhibition at 10 µg/mL [6] [%]	inhibition at 10 µg/mL [7] [%]	inhibition at 10 µg/mL [8] [%]
CC(C)=CCOc1cc(O)c2c(=O)c3ccc(O)cc3oc2c1	5.3 (≈ 17 µM)	6.9 (≈ 22.1 µM)	3.7 (≈ 11.8 µM)	20.2 (≈ 64.7 µM)	4.21	–	–	–	–	–	–	–
CC(C)=CCCC1(C)C=Cc2c(cc(O)c3c(=O)c4ccc(O)cc4oc23)O1 (configuration not stated)	5.7 (≈ 15.1 µM)	5.1 (≈ 13.5 µM)	5.2 (≈ 13.7 µM)	–	–	200	5.3 (≈ 14 µM)	35.6 (≈ 94.1 µM)	0.49 (≈ 1.29 µM)	–	–	–
CC(C)=CCOc1ccc2c(=O)c3c(O)c(CC=C(C)C)c(OCC=C(C)C)cc3oc2c1	7.5 (≈ 16.7 µM)	7.9 (≈ 17.6 µM)	4.3 (≈ 9.59 µM)	–	7.56	–	–	–	–	10.1	–	–
CC(C)=CCC[C@]1(C)C=Cc2c(O)c3c(c(CC=C(C)C)c2O1)O[C@]12C(=C[C@@H]4C[C@H]1C(C)(C)O[C@@]2(C/C=C(/C)C(=O)O)C4=O)C3=O [GAMBOGIC ACID]	0.4 (≈ 0.636 µM)	0.5 (≈ 0.795 µM)	0.3 (≈ 0.477 µM)	–	–	–	0.3 (≈ 0.477 µM)	–	–	–	–	–
CC(C)=CCOc1ccc2c(=O)c3c(OCC=C(C)C)cc(OCC=C(C)C)cc3oc2c1	> 10	> 10	6.3 (≈ 14 µM)	–	54.9	–	–	–	–	64.3	–	–
CC1(C)C=Cc2c(cc3oc4cc(O)ccc4c(=O)c3c2O)O1	5.5 (≈ 17.7 µM)	5.8 (≈ 18.7 µM)	4.4 (≈ 14.2 µM)	0.46 (≈ 1.48 µM)	–	15	4.6 (≈ 14.8 µM)	–	0.64 (≈ 2.06 µM)	–	–	–
O=c1c2ccc(O)cc2oc2cc(O)cc(O)c12	> 10	> 10	> 10	5.84 (≈ 23.9 µM)	16	–	–	–	–	–	–	–
c1ccc2c(c1)[I+]c1ccccc1-2 [DIPHENYLENEIODONIUM]	–	–	–	0.7	–	–	–	–	–	–	–	–
CC(=O)O[C@H]1C(=O)[C@@]2(C)[C@H]([C@H](OC(=O)c3ccccc3)[C@]3(O)C[C@H](OC(=O)[C@H](O)[C@@H](NC(=O)c4ccccc4)c4ccccc4)C(C)=C1C3(C)C)[C@]1(OC(C)=O)CO[C@@H]1C[C@@H]2O [PACLITAXEL]	0.0011 (≈ 0.00129 µM)	–	0.0024 (≈ 0.00281 µM)	–	–	–	0.0016 (≈ 0.00187 µM)	–	–	–	–	–
CC1(C)Oc2cc3oc4cc(O)ccc4c(=O)c3c(O)c2C(O)C1O (configuration not stated)	6.8 (≈ 19.7 µM)	5.9 (≈ 17.1 µM)	5.4 (≈ 15.7 µM)	2.49 (≈ 7.23 µM)	35.3	–	6.3 (≈ 18.3 µM)	–	–	–	–	–
COc1ccc2c(=O)c3c(O)cc(O)cc3oc2c1	> 10	> 10	> 10	–	23.6	–	–	–	–	45.2	–	–
COc1ccc2c(=O)c3c(O)cc(OC)cc3oc2c1	> 10	> 10	> 10	–	26.5	–	–	–	–	31.3	–	–
CC(C)=CCCC1(C)Oc2cc3oc4cc(O)ccc4c(=O)c3c(O)c2C(O)C1O (configuration not stated)	> 10	> 10	> 10	4.3 (≈ 10.4 µM)	–	15	> 10	–	5.75 (≈ 13.9 µM)	–	–	–
CC(C)=CCc1c(O)cc2oc3c(CC=C(C)C)c(O)ccc3c(=O)c2c1O	4.4 (≈ 11.6 µM)	5 (≈ 13.1 µM)	2.8 (≈ 7.36 µM)	–	67.2	–	–	–	–	31.6	–	–
CC(C)=CCCC1(C)Oc2cc(O)c3c(=O)c4ccc(O)cc4oc3c2C(O)C1O (configuration not stated)	> 10	> 10	> 10	2.56 (≈ 6.21 µM)	–	15	> 10	–	8.46 (≈ 20.5 µM)	–	–	–
CC(C)=CCc1c(O)c(CC=C(C)C)c2oc3cc(O)ccc3c(=O)c2c1O	6.7 (≈ 17.6 µM)	6.4 (≈ 16.8 µM)	3.9 (≈ 10.3 µM)	–	–	–	–	–	–	–	101	102
CC(C)=CCc1c(O)cc2oc3cc(O)ccc3c(=O)c2c1O	5.4 (≈ 17.3 µM)	6.2 (≈ 19.9 µM)	3.8 (≈ 12.2 µM)	–	56.3	–	–	–	–	45.2	–	–
CC1(C)C=Cc2c(cc(O)c3c(=O)c4ccc(O)cc4oc23)O1	0.9 (≈ 2.9 µM)	5.8 (≈ 18.7 µM)	5.1 (≈ 16.4 µM)	3.97 (≈ 12.8 µM)	18.4	–	4.8 (≈ 15.5 µM)	–	–	–	–	–
CC(C)=CCCC1(C)C=Cc2c(cc3oc4cc(O)ccc4c(=O)c3c2O)O1 (configuration not stated)	6 (≈ 15.9 µM)	6.6 (≈ 17.4 µM)	6.2 (≈ 16.4 µM)	5.43 (≈ 14.3 µM)	–	15	6.2 (≈ 16.4 µM)	–	8.75 (≈ 23.1 µM)	–	–	–
CC1(C)Oc2cc(O)c3c(=O)c4ccc(O)cc4oc3c2C(O)C1O (configuration not stated)	0.8 (≈ 2.32 µM)	9.9 (≈ 28.8 µM)	6.7 (≈ 19.5 µM)	–	6.37	–	> 10	–	–	8.63	–	–
CC(C)=CCOc1ccc2c(=O)c3c(O)cc(OCC=C(C)C)cc3oc2c1	> 10	9.3 (≈ 24.4 µM)	> 10	–	13.3	–	–	–	–	5.32	–	–
O=S(=O)(F)Cc1ccccc1 [PHENYLMETHYLSULFONYLFLUORIDE]	–	–	–	–	–	–	–	–	131 (≈ 752 µM)	–	–	–

Reference: ChEMBL document CHEMBL2029342, “Design and synthesis of gambogic acid analogs as potent cytotoxic and anti-inflammatory agents” (Bioorg Med Chem Lett, 2012)
